Reference: ChEMBL document CHEMBL1124864, “Synthesis and biological evaluation of new antimuscarinic compounds with amidine basic centers. A useful bioisosteric replacement of classical cationic heads” (J Med Chem, 1990)

What was measured:
[1] = pKa value was determined; assay type: physicochemical
Method in brief: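 Macroscopic pKa measured by potentiometric titration in water containing a few milliliters of methanol, with a glass electrode.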

Cavia porcellus [2] = species: Cavia porcellus; assay: In vitro functional studies in guinea pig ileum
Cavia porcellus [3] = species: Cavia porcellus; assay: In vitro functional studies in guinea pig left atrium; conditions: Cardiac atrium
[4] = biological target: T1, Muscarinic acetylcholine receptor M1 (Rattus norvegicus, UniProt P08482); assay: In vitro receptor binding against Muscarinic acetylcholine receptor M1 in rat cerebral cortex was determined using [3H]pirenzepine; assay type: tissue-based
T1 sequence (P08482 whole entry): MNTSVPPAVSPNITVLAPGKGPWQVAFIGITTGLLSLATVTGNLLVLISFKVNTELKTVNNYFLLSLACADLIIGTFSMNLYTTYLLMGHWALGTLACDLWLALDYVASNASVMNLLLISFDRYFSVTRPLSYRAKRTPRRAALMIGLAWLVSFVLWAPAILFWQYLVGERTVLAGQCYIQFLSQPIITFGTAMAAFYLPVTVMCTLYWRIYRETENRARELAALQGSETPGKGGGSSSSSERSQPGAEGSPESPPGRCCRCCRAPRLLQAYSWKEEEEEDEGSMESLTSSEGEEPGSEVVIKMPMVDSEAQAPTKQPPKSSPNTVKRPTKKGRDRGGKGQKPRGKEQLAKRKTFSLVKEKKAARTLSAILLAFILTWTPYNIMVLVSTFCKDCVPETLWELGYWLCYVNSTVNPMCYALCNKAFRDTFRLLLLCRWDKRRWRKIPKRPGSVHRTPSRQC
Method in brief: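 Rat cortex, heart or submandibular gland homogenates in Na+-Mg2+-HEPES pH 7.4, incubated 45 min at 30 °C with radioligand plus varying cold ligand. Separated by centrifugation, pellets washed and counted, in triplicate. KD from IC50 by nonlinear regression with Cheng–Prusoff correction; Hill slopes by linear regression.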

Rattus norvegicus [5] = assay: […] activity against carbachol-induced colonic spasms in rat (iv); assay type: functional
Method in brief: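 Compounds given iv 2 min before each spasmogen dose. Percent inhibition of pretreatment contractions; ED50 with 95% confidence limits from linear regression of log dose-response curves.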

Rattus norvegicus [6] = assay: In vivo activity against oxotremorine induced tremors in rat (iv)
Rattus norvegicus [7] = assay: In vivo activity against oxotremorine induced salivation in rat (iv)
[8] = biological target: T2, Muscarinic acetylcholine receptor M2 (Rattus norvegicus, UniProt P10980); assay: In vitro receptor binding against Muscarinic acetylcholine receptor M2 in rat heart was determined using [3H]NMS
T2 sequence (P10980 whole entry): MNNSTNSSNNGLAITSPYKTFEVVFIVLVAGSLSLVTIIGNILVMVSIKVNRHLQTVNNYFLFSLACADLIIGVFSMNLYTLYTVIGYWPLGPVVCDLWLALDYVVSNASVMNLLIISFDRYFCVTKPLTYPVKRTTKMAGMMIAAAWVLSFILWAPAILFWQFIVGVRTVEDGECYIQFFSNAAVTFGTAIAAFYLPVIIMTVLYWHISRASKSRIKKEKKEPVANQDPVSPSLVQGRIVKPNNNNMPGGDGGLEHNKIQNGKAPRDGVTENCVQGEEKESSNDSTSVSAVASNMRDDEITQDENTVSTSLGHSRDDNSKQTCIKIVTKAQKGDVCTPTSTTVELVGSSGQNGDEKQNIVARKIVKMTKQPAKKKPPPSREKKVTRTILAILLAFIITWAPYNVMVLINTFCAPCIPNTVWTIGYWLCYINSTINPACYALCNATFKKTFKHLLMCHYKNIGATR

[9] = biological target: Muscarinic acetylcholine receptor M3 (Rattus norvegicus, UniProt P08483); assay: In vitro receptor binding against Muscarinic acetylcholine receptor M3 in rat submandibular gland was determined using [3H]NMS
Chain of Muscarinic acetylcholine receptor M3 (P08483 whole entry): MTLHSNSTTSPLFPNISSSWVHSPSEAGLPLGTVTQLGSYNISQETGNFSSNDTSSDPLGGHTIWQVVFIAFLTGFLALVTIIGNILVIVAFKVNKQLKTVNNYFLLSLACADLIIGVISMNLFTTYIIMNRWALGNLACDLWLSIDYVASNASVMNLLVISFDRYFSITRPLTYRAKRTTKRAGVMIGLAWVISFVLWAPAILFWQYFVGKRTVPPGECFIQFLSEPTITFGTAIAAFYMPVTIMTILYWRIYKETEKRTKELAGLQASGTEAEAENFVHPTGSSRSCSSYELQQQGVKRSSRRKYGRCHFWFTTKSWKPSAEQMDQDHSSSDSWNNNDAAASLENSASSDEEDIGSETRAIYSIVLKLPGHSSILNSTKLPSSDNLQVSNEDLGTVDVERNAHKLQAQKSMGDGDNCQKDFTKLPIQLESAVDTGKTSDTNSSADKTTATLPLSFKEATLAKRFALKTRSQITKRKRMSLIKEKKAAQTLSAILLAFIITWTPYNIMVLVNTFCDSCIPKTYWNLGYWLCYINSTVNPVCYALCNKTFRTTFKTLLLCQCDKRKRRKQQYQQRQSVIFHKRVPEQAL

SMILES	pKa [1]	Kb (Cavia porcellus [2]) [nM]	Kb (Cavia porcellus [3]) [nM]	Kd [4] [nM]	ED50 (Rattus norvegicus [5]) [µg/kg]	ED50 (Rattus norvegicus [6]) [µg/kg]	ED50 (Rattus norvegicus [7]) [µg/kg]	Kd [8] [nM]	Kd [9] [nM]
Cl.N=CN1C2CCC1CC(OC(=O)C(CO)c1ccccc1)C2 (centres undefined)	10.3	0.72	1.59	1.1	3.5	> 10000	3.9	1.6	1.4
Cl.N=C(N)N1C2CCC1CC(OC(=O)C(CO)c1ccccc1)C2 (centres undefined)	11.6	1.92	3.06	7	9.8	> 3000	5.8	11	2.5
Cl.N=CN1C2CC(OC(=O)C(CO)c3ccccc3)CC1C1OC12 (centres undefined)	9.78	1.68	6.55	3.6	6.1	1300	2.45	10	5
CC(=N)N1C2CCC1CC(OC(=O)C(CO)c1ccccc1)C2.Cl (centres undefined)	10.9	1.61	3.17	2	3.3	> 10000	6.2	10	3.1
C[N+]1(C)[C@@H]2CC[C@H]1C[C@@H](OC(=O)C(CO)c1ccccc1)C2 (some centres undefined) [ATROPINE METHYLBROMIDE]	–	0.71	1.29	–	–	–	–	2.7	2.6
CN1[C@@H]2CC[C@H]1C[C@@H](OC(=O)C(CO)c1ccccc1)C2 (some centres undefined) [ATROPINE]	–	3.16	0.66	–	4.5	453	8.6	–	–
C[N+]1(C)C2CC(OC(=O)C(CO)c3ccccc3)CC1C1OC12 (centres undefined)	–	0.17	0.38	–	–	–	–	–	–
Cl.N=C(N)N1C2CC(OC(=O)C(CO)c3ccccc3)CC1C1OC12 (centres undefined)	10.8	5.18	16.4	7.5	18.6	> 3000	18.8	23	4.5
CC(=N)N1C2CC(OC(=O)C(CO)c3ccccc3)CC1C1OC12.Cl (centres undefined)	10.7	1.55	5.02	3.4	3.9	1700	4.1	6.7	3.5
CN1[C@@H]2C[C@@H](OC(=O)[C@H](CO)c3ccccc3)C[C@H]1[C@@H]1O[C@@H]12 [SCOPOLAMINE]	–	0.4	0.17	–	5.8	11	2.6	–	–
CCCC[N+]1(C)C2CC(OC(=O)C(CO)c3ccccc3)CC1C1OC12.[Br-] (centres undefined)	–	56.3	58.4	300	52.9	> 3000	385	220	220
O=C(O[C@@H]1C[C@@H]2N[C@H](C1)[C@@H]1O[C@@H]12)[C@H](CO)c1ccccc1	7.09	–	–	–	–	–	–	–	–
